Experimental data published in ChEMBL document CHEMBL4715860 (J Med Chem, 2020).
The source made the active and inactive calls. The rule behind the calls is not given here.

Tests used:
[1] = molecular target: T1, Serine/threonine-protein kinase mTOR (Homo sapiens, UniProt P42345); assay: Binding affinity to wild-type human partial length MTOR (L1382 to W2549 residues) expressed in HEK293 cells measured after 1 hr by Kinomescan method; format: cell-based
Summary of the method: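 Compound given as an 11-point threefold series from 30 μM, in technical duplicate. Kd from a Hill fit with slope fixed at −1.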

[2] = molecular target: T1, Serine/threonine-protein kinase mTOR; assay: Inhibition of alexa fluor 647-labeled kinase tracer 314 binding to recombinant human N-terminal GST-tagged mTOR (1360 to 2549 residues) expressed in baculovirus expression system measured after 60 mins by TR-FRET based LanthaScreen Eu kinase binding assay
CYP1A2 = molecular target: T2, CYP1A2 (Homo sapiens, UniProt P05177); assay: Drug metabolism assessed as human recombinant CYP1A2 expressed in baculovirus infected insect cells-mediated metabolism by measuring parent compound remaining at 1 uM incubated for 60 mins in presence of NADPH regenerating system by UHPLC based LC-MS analysis; format: ADME; conditions: read-out: Stabilty
T2 sequence (P05177 whole entry): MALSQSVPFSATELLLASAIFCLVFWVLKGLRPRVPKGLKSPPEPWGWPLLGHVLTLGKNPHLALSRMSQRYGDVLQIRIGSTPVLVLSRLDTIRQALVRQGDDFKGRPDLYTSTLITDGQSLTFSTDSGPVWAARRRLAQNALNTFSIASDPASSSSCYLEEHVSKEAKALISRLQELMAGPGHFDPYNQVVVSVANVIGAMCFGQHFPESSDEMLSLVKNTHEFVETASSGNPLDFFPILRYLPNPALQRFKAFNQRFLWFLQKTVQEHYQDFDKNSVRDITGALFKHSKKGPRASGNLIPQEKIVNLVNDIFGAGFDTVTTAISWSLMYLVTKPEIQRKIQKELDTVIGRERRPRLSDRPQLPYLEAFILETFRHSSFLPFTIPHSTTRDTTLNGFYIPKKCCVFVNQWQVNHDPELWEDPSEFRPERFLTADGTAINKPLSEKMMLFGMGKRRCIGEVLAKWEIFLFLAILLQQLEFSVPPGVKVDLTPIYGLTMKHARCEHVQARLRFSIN

Mus musculus [3] = assay: In vivo inhibition of mTORC2 signalling pathway in C57BL/6J mouse assessed as reduction in PKB/Akt phosphorylation at Ser473 in brain at 25 mg/kg, po incubated for 30 mins by Western blot analysis; format: functional, organism-based
Summary of the method: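 Female C57BL/6J mice dosed at 25 mg/kg p.o.; cortex collected 30 min later and lysed. Equal protein run on SDS-PAGE and western blotted for pS6(Ser235/236), pPKB(Ser473) and α-tubulin, detected by HRP secondary antibodies and ECL. Signal expressed as % of control cortex, n = 3, mean ± SEM, unpaired t-test.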

[4] = Tmax in C57BL/6J mouse plasma at 10 mg/kg, po administered as single dose by mass spectrometry based UHPLC analysis; format: ADME, organism-based
Summary of the method: (§1)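 Female C57BL/6J mice dosed orally at 10 mg/kg in 20% Captisol, either once or once daily for 4 days with sampling after the last dose on day 4. Plasma and brain concentrations followed over time. Tmax taken from at least 3 time points.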

[5] = Tmax in C57BL/6J mouse brain at 10 mg/kg, po administered as single dose by mass spectrometry based UHPLC analysis; format: ADME, organism-based; summary of the method: as §1
[6] = Metabolic stability in Sprague-Dawley rat hepatocytes assessed as half-life at 5 uM incubated for 3 hrs by LC-MS analysis; format: ADME, cell-based, Hepatocyte
Summary of the method: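 Cryopreserved primary hepatocytes in suspension from CD-1 mouse, Sprague-Dawley rat, Beagle dog and human. Compound at 5 μM final (from 10 mM DMSO stock). Samples taken at 0, 15, 60, 90 and 180 min and quenched with ACN plus internal standard. Parent quantified by LC-MS. Hepatocyte-free medium incubations served as negative control; 7-ethoxycoumarin as positive control. Duplicate; CLint per 10^6 cells and t1/2.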

[7] = Elimination half life in C57BL/6J mouse plasma at 10 mg/kg, po administered once a day for 4 consecutive days by mass spectrometry based UHPLC analysis; format: ADME, organism-based; conditions: time 4 day, read-out: beta t1/2 (converted)
Summary of the method: (§2)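 Female C57BL/6J mice given 10 mg/kg p.o. in 20% Captisol once daily for 4 consecutive days. Plasma and brain sampled after the final dose on day 4, n = 3 per time point.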

Rattus norvegicus = assay: In vivo inhibition of PI3Kalpha Sprague-Dawley rat assessed as increase in plasma insulin concentration at 5 mg/kg, po measured after 8 hrs by ELISA; format: functional, organism-based
Summary of the method: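 Male Sprague Dawley rats dosed orally at 5 mg/kg; plasma insulin and glucose followed over time against vehicle, n = 3, mean ± SEM.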

[8] = AUC (0 to 8 hrs) in C57BL/6J mouse plasma at 25 mg/kg, po administered as single dose by mass spectrometry based UHPLC analysis; format: ADME, organism-based; set-up: time < 8 hr, route oral, dose 25 mg/kg
Summary of the method: (§3)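 One oral dose of 25 mg/kg to female C57BL/6J mice. Plasma and brain concentrations followed over time, n = 3 per time point (mean).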

[9] = Metabolic stability in Beagle dog hepatocytes assessed as parent compound remaining at 5 uM incubated for 3 hrs by LC-MS analysis; format: ADME, cell-based, Canis lupus familiaris, Hepatocyte; conditions: read-out: Stabilty
Summary of the method: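 Cryopreserved primary hepatocytes in suspension (CD-1 mouse, Sprague-Dawley rat, Beagle dog, human). Compound diluted from 10 mM DMSO stock to 5 μM final. Sampled at 0, 15, 60, 90 and 180 min, protein precipitated with ACN plus internal standard, supernatant analysed by LC−MS. Run in duplicate. 7-ethoxycoumarin as positive control. Hepatocyte-free medium incubations as negative control.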

Mus musculus [10] = assay: In vivo inhibition of PI3Kalpha in C57BL/6J mouse assessed as increase in plasma glucose concentration at 25 mg/kg, po measured after 8 hrs by glucoseoxidase-peroxide coupled colorimetric assay; format: functional, organism-based
Summary of the method: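 Female C57BL/6J mice given one oral dose (25 mg/kg); plasma insulin and glucose monitored over time, mean ± SEM.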

[11] = Elimination half life in C57BL/6J mouse plasma at 10 mg/kg, po administered as single dose by mass spectrometry based UHPLC analysis; format: ADME, organism-based; conditions: read-out: beta t1/2 (converted)
Summary of the method: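 Female C57BL/6J mice, one oral dose of 10 mg/kg in 20% Captisol; plasma and brain levels over time, n = 3 per time point (mean).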

[12] = Elimination half life in C57BL/6J mouse plasma at 25 mg/kg, po administered as single dose by mass spectrometry based UHPLC analysis; format: ADME, organism-based; conditions: read-out: beta t1/2 (converted); summary of the method: as §3
[13] = Elimination half life in C57BL/6J mouse brain at 10 mg/kg, po administered once a day for 4 consecutive days by mass spectrometry based UHPLC analysis; format: ADME, organism-based; conditions: time 4 day, read-out: beta t1/2 (converted); summary of the method: as §2
[14] = Cmax in C57BL/6J mouse plasma at 10 mg/kg, po administered once a day for 4 consecutive days by mass spectrometry based UHPLC analysis; format: ADME, organism-based; set-up: route oral, dose 10 mg/kg, time 4 day; summary of the method: as §2
[15] = Tmax in C57BL/6J mouse brain at 10 mg/kg, po administered once a day for 4 consecutive days by mass spectrometry based UHPLC analysis; format: ADME, organism-based; conditions: time 4 day; summary of the method: as §1

SMILES | Kd [1] [nM] | Ki [2] [nM] | remaining at 1 h, 1 µM (CYP1A2) [%] | inhibition (Mus musculus [3]) | Tmax [4] [h] | Tmax [5] [h] | half-life at 5 µM [6] [h] | half-life [7] [h] | inhibition (Rattus norvegicus) | AUC(0-t) at 8 h [8] [ng·h/mL] | remaining at 3 h, 5 µM [9] [%] | inhibition (Mus musculus [10]) | half-life [11] [h] | half-life [12] [h] | half-life [13] [h] | Cmax [14] [ng/mL] | Tmax [15] [h]
C[C@@H]1COCCN1c1nc(-c2cnc(N)cc2C(F)F)nc(N2CCOCC2(C)C)n1 | 0.88 | 4.7 | 101 |  |  |  |  |  |  |  |  |  |  |  |  |  | 
C[C@@H]1COCCN1c1nc(-c2cnc(N)cc2C(F)F)nc(N2[C@H](C)COC[C@@H]2C)n1 | 0.67 | 3.6 | 98.5 | Active | 0.5 | 0.5 | 2.7 | 2.2 | inactive | 10300 | 75.6 | inactive | 3 | 2.4 | 2.3 | 947 | 0.5
